Data published in ChEMBL document CHEMBL1135479, “Design, synthesis, and evaluation of new chemosensitizers in multi-drug-resistant Plasmodium falciparum” (2002).

Key:
[1] = (§1) Fractional inhibitory concentration (FIC) tested against Peruvian PC49 cells, isolate from South America; format: functional, Plasmodium falciparum
Summary of the method: (§2)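 Parasite growth read by [3H]hypoxanthine incorporation in erythrocytes at 0.2% parasitemia and 1% hematocrit. Medium: folate- and PABA-free RPMI-1640 with 10% heat-inactivated human plasma or Albumax. Cultures were kept at 37 °C under 5% CO2/5% O2/90% N2, with label added at 42 h and 66 h total incubation. Counts were taken after freeze-thaw harvest, IC50 came from nonlinear logistic fits, and FIC index was derived from isobologram.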

Plasmodium falciparum [2] = test: Fractional inhibitory concentration (FIC) against Plasmodium falciparum W2 of equimolar (1:1) combination dose with chloroquine; format: functional; summary of the method: as §2
[3] = (§3) Fractional inhibitory concentration (FIC) tested against RCS cells, isolate from Brazil.; format: functional, Plasmodium falciparum; summary of the method: as §2
Plasmodium falciparum [4] = test: Fractional inhibitory concentration (FIC) tested against TM91C235 isolate.; format: functional; summary of the method: as §2
Plasmodium falciparum [5] = test: In vitro anti-MDR effect in chloroquine and mefloquine resistant TM91C235 cell lines at 50 ng/ml concentration; format: functional
Summary of the method: (§4)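 TM91C235 P. falciparum in erythrocytes at 0.2% parasitemia and 1% hematocrit, in folate- and PABA-free RPMI-1640 with 10% heat-inactivated human plasma or Albumax. Incubated 66 h at 37 °C under 5% CO2/5% O2/90% N2, with 3H-hypoxanthine added at 42 h. Cells lysed by freezing at -70 °C and harvested; inhibition of isotope incorporation read by scintillation counting.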

Plasmodium falciparum [6] = test: In vitro anti-MDR effect in chloroquine and mefloquine resistant TM91C235 cell lines at 5000 ng/ml concentration; format: functional; summary of the method: as §4
Plasmodium falciparum [7] = test: In vitro anti-MDR effect in chloroquine resistant TM91C235 cell lines at 500 ng/ml concentration in the presence of 10 ng/mL chloroquine; format: functional
Summary of the method: (§5)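 Test agent was combined with chloroquine at 10 ng/mL. TM91C235 was cultured in erythrocytes at 0.2% parasitemia and 1% hematocrit, in folate- and PABA-free RPMI-1640, for 66 h at 37 °C under 5% CO2/5% O2/90% N2. 3H-hypoxanthine was added at 42 h, and cell suppression was taken from scintillation counts of harvested lysates.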

Plasmodium falciparum [8] = test: In vitro anti-MDR effect in mefloquine resistant TM91C235 cell lines at 50 ng/ml concentration in the presence of 5 ng/mL mefloquine; format: functional
Summary of the method: (§6)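 Mefloquine was held at 5 ng/mL, combined with test agent. Parasites (TM91C235) were in erythrocytes at 0.2% parasitemia and 1% hematocrit, in folate/PABA-free RPMI-1640 with human plasma or Albumax. Incubation was 66 h at 37 °C in 5% CO2/5% O2/90% N2, with 3H-hypoxanthine added for the last 24 h. Incorporation was counted after freeze-lysis and harvesting.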

Plasmodium falciparum [9] = test: In vitro anti-MDR effect in mefloquine resistant TM91C235 cell lines at 5000 ng/ml concentration in the presence of 5 ng/mL mefloquine; format: functional; summary of the method: as §6
Plasmodium falciparum [10] = test: In vitro anti-MDR effect in chloroquine and mefloquine resistant TM91C235 cell lines at 500 ng/ml concentration; format: functional; summary of the method: as §4
Plasmodium falciparum [11] = test: In vitro anti-MDR effect in chloroquine resistant TM91C235 cell lines at 50 ng/ml concentration in the presence of 10 ng/mL chloroquine; format: functional; summary of the method: as §5
Plasmodium falciparum [12] = test: In vitro anti-MDR effect in chloroquine resistant TM91C235 cell lines at 5000 ng/ml concentration in the presence of 10 ng/mL chloroquine; format: functional; summary of the method: as §5
Plasmodium falciparum [13] = test: In vitro anti-MDR effect in mefloquine resistant TM91C235 cell lines at 500 ng/ml concentration in the presence of 5 ng/mL mefloquine; format: functional; summary of the method: as §6
Plasmodium falciparum [14] = test: Fractional inhibitory concentration (FIC) against Plasmodium falciparum W2 at equimolar (1:1) combination dose with chloroquine; format: functional; summary of the method: as §2
Plasmodium falciparum [15] = test: Fractional inhibitory concentration (FIC) tested against TM91C235 cells, isolate from South east Asia.; format: functional; summary of the method: as §2
[16] = as §3; format: functional; summary of the method: as §2
Plasmodium falciparum [17] = test: Fractional inhibitory concentration (FIC) (1:1 combination of compound and chloroquine) was tested in Plasmodium falciparum W2 clone.; format: functional; summary of the method: as §2
Plasmodium falciparum [18] = test: Fractional inhibitory concentration (FIC) tested against TM91C235 cells, isolate from South east Asia; format: functional; summary of the method: as §2
[19] = as §1; format: functional; summary of the method: as §2

| SMILES | FIC [1] | FIC (Plasmodium falciparum [2]) | FIC [3] | FIC (Plasmodium falciparum [4]) | Suppression (Plasmodium falciparum [5]) [%] | Suppression (Plasmodium falciparum [6]) [%] | Suppression (Plasmodium falciparum [7]) [%] | Suppression (Plasmodium falciparum [8]) [%] | Suppression (Plasmodium falciparum [9]) [%] | Suppression (Plasmodium falciparum [10]) [%] | Suppression (Plasmodium falciparum [11]) [%] | Suppression (Plasmodium falciparum [12]) [%] | Suppression (Plasmodium falciparum [13]) [%] | FIC (Plasmodium falciparum [14]) | FIC (Plasmodium falciparum [15]) | FIC [16] | FIC (Plasmodium falciparum [17]) | FIC (Plasmodium falciparum [18]) | FIC [19] |
| --- | --- | --- | --- | --- | --- | --- | --- | --- | --- | --- | --- | --- | --- | --- | --- | --- | --- | --- | --- |
| c1ccc2c(c1)Sc1ccccc1N2CCCCN1CCCCC1 | 0.83 | 0.49 | 0.68 | 0.52 |  |  |  |  |  |  |  |  |  |  |  |  |  |  |  |
| c1ccc2c(c1)CCc1ccccc1N2CCCCCCN1CCCC1 | 0.92 | 0.57 | 0.6 | 0.54 |  |  |  |  |  |  |  |  |  |  |  |  |  |  |  |
| CN(CCCCN1c2ccccc2Sc2ccccc21)Cc1ccccc1 |  |  |  |  | 13 | 35 | 27 | 0 | 13 | 18 | 14 | 62 | 0 |  |  |  |  |  |  |
| c1ccc2c(c1)CCc1ccccc1N2CCCCCN1CCCC1 | 0.59 | 0.48 | 0.37 | 0.55 |  |  |  |  |  |  |  |  |  |  |  |  |  |  |  |
| c1ccc(CN(CCCCN2c3ccccc3Sc3ccccc32)Cc2ccccc2)cc1 |  |  |  |  | 7 | 22 | 16 | 0 | 9 | 10 | 12 | 25 | 3 |  |  |  |  |  |  |
| CN1CCN(CCCCN2c3ccccc3Sc3ccccc32)CC1 | 0.98 | 0.4 | 0.49 | 0.48 |  |  |  |  |  |  |  |  |  |  |  |  |  |  |  |
| c1ccc2c(c1)Sc1ccccc1N2CCCCN1CCCC1 | 0.5 | 0.21 | 0.51 | 0.25 | 38 | 96 | 99 | 33 | 95 | 70 | 99 | 100 | 67 |  |  |  |  |  |  |
| c1ccc2c(c1)CCc1ccccc1N2CCCCN1CCCC1 | 0.66 | 0.32 | 0.51 | 0.42 | 58 | 100 | 100 | 64 | 100 | 98 | 99 | 100 | 96 |  |  |  |  |  |  |
| C1=Cc2ccccc2N(CCCCN2CCCC2)c2ccccc21 | 0.74 | 0.33 | 0.59 | 0.49 |  |  |  |  |  |  |  |  |  |  |  |  |  |  |  |
| CCN(CC)CCCCN1c2ccccc2CCc2ccccc21 | 0.57 | 0.39 | 0.57 | 0.41 | 62 | 100 | 100 | 64 | 100 | 95 | 99 | 100 | 95 |  |  |  |  |  |  |
| CN(CCCCN1c2ccccc2CCc2ccccc21)Cc1ccccc1 |  |  |  |  | 30 | 60 | 20 | 20 | 41 | 32 | 10 | 33 | 22 |  |  |  |  |  |  |
| CCN(CC)CCCCCCN1c2ccccc2CCc2ccccc21 |  | 0.48 | 0.72 | 0.59 |  |  |  |  |  |  |  |  |  |  |  |  |  |  |  |
| CN1CCN(CCCCN2c3ccccc3CCc3ccccc32)CC1 |  | 0.52 | 0.66 | 0.54 |  |  |  |  |  |  |  |  |  |  |  |  |  |  |  |
| CN(C)CCCCN1c2ccccc2CCc2ccccc21 | 0.62 | 0.23 | 0.52 | 0.26 | 59 | 96 | 99 | 43 | 95 | 73 | 99 | 100 | 70 |  |  |  |  |  |  |
| CN(C)CCCCN1c2ccccc2Sc2ccccc21 |  |  |  |  | 17 | 92 | 97 | 2 | 92 | 27 | 30 | 100 | 31 | 0.23 | 0.28 | 0.51 |  |  |  |
| c1ccc2c(c1)CCc1ccccc1N2CCCCN1CCCCC1 | 0.73 | 0.45 | 0.36 | 0.54 |  |  |  |  |  |  |  |  |  |  |  |  |  |  |  |
| c1ccc(CN(CCCCN2c3ccccc3CCc3ccccc32)Cc2ccccc2)cc1 |  |  |  |  | 11 | 13 | 8 | 14 | 19 | 17 | 6 | 13 | 22 |  |  |  |  |  |  |
| CCN(CC)CCCCCN1c2ccccc2CCc2ccccc21 | 0.82 | 0.44 | 0.36 | 0.48 |  |  |  |  |  |  |  |  |  |  |  |  |  |  |  |
| CCN(CC)CCCCN1c2ccccc2C=Cc2ccccc21 | 0.6 | 0.53 | 0.39 | 0.33 |  |  |  |  |  |  |  |  |  |  |  |  |  |  |  |
| CCN(CC)CCCCN1c2ccccc2Sc2ccccc21 | 0.41 |  | 0.41 |  | 26 | 100 | 99 | 17 | 100 | 38 | 31 | 100 | 30 |  |  |  | 0.23 | 0.29 |  |
| c1ccc2c(c1)Sc1ccccc1N2CCCCN1CCOCC1 | 0.81 | 0.39 | 0.37 | 0.32 |  |  |  |  |  |  |  |  |  |  |  |  |  |  |  |
| c1ccc2c(c1)CCc1ccccc1N2CCCCN1CCOCC1 | 0.78 | 0.31 | 0.89 | 0.54 |  |  |  |  |  |  |  |  |  |  |  |  |  |  |  |
| COc1ccc(CCN(C)CCCC(C#N)(c2ccc(OC)c(OC)c2)C(C)C)cc1OC (configuration not stated) [VERAPAMIL] |  | 0.51 |  |  |  |  |  |  |  |  |  |  |  |  |  | 0.63 |  |  | 0.61 |
